Consider five compounds from article PMC5048114 (Iranian Journal of Basic Medical Sciences, 2016).

The nature of experiment [1]: DPPH free radical scavenging assay. Conditions: 0.3 mM DPPH, 30 min at 37 °C, absorbance 515 nm. Put shortly: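 Test compound at four concentrations (µg/ml) in microplate wells, mixed with ethanolic DPPH. Blank is solvent alone with DPPH. Absorbance decrease is read after incubation. Run in triplicate and reported as the mean of three values.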
Experiment [2] can be described thus: Ferric reducing antioxidant potential. The settings on record: 30 min incubation at 37 °C, absorbance 593 nm. The method, boiled down: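 FRAP reagent is 300 mM acetate buffer pH 3.6, 20 mM ferric chloride hexahydrate in water and 10 mM TPTZ in 40 mM HCl, combined 10:1:1 by volume (stock concentrations). Test compound at five concentrations (µg/ml) is added to the reagent in microplate wells, and absorbance is read after incubation. Run in triplicate.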

Experiment [3] relates to glutamate-induced neurotoxicity. Conditions: concentrations ranging from 0.1 to 10 µM; cited from earlier work.

Structures are written as SMILES. ≈ marks a conversion by molar mass, not a printed value.

In the case of `COc1cc(O)c2c(=O)c(OC)c(-c3ccc(O)cc3)oc2c1` [Jaranol, jaranol], the “IC50 (DPPH radical scavenging activity)” value in experiment [1] is 12 µg/mL (≈ 38.2 µM). The same compound had an FRAP in experiment [2] of 1.5 mmol/g.
For `C[C@@H]1O[C@@H](OC[C@H]2O[C@@H](OCCc3ccc(O)c(O)c3)[C@H](O)[C@@H](O[C@@H]3O[C@@H](C)[C@H](O)[C@@H](O)[C@H]3O)[C@@H]2OC(=O)/C=C/c2ccc(O)c(O)c2)[C@H](O)[C@H](O)[C@H]1O` [Poliumoside, poliumoside], the “attenuation of glutamate-induced neurotoxicity” value in experiment [3] is “significantly attenuated glutamate-induced neurotoxicity”. Further, in experiment [1], the “IC50 (DPPH radical scavenging activity)” value was found to be 0.042 µg/mL (≈ 0.0545 µM). In addition, in experiment [2], the FRAP stood at 14.32 mmol/g.
Turning to `C[C@@H]1O[C@@H](OC[C@H]2O[C@@H](Oc3cc(O)c4c(=O)cc(-c5ccc(O)cc5)oc4c3)[C@H](O)[C@@H](O)[C@@H]2O)[C@H](O)[C@H](O)[C@H]1O` [Isorhoifolin, isorhoifolin], the “IC50 (DPPH radical scavenging activity)” value in experiment [1] was determined as 1.37 µg/mL (≈ 2.37 µM). The FRAP in experiment [2] came to 7.67 mmol/g.
In the case of `C[C@@H]1O[C@@H](O[C@@H]2[C@@H](O)[C@H](OCCc3ccc(O)c(O)c3)O[C@H](CO)[C@H]2OC(=O)/C=C/c2ccc(O)c(O)c2)[C@H](O)[C@H](O)[C@H]1O` [Verbascoside, verbascoside], the “IC50 (DPPH radical scavenging activity)” value in experiment [1] stood at 0.53 µg/mL (≈ 0.849 µM). Moreover, the FRAP in experiment [2] worked out at 7.49 mmol/g.
Take `Cc1c(C)c2c(c(C)c1O)CC[C@@](C)(CCC[C@H](C)CCC[C@H](C)CCCC(C)C)O2` [α- tocopherol, α-tocopherol, reference compound]: the “IC50 (DPPH radical scavenging activity)” value in experiment [1] was determined as 0.41 µg/mL (≈ 0.952 µM). The compound also yielded an FRAP in experiment [2] of 1.99 mmol/g.
